Converted amounts (≈) assume the structure as drawn.

Results on one compound are retold here after ChEMBL document CHEMBL1649111, “Restoration of susceptibility of intracellular methicillin-resistant Staphylococcus aureus to beta-lactams: comparison of strains, cells, and antibiotics” (Antimicrob Agents Chemother, 2008).

Assay [1] deals with Staphylococcus aureus. Description: Antimicrobial activity against Panton-valentine leukocidin positive community acquired methicillin-resistant Staphylococcus aureus N4042228 infected in human THP-1 cells assessed as increase in bacterial count from original inoculum at low compound concentration after 24 hrs at pH 5.5. The assay is classed as functional. In short, it runs like this: (§1)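 Bacteria phagocytosed by unactivated human THP-1 macrophages, then incubated 24 h with extracellular antibiotic at about 0.01× to 100× the pH 5.5 broth MIC. CFU per mg cell protein counted against the original inoculum, n = 3. A Hill-equation fit (slope factor 1) gave Emin and Emax, extrapolated to infinitely low and high concentration, and EC50. Static concentration was graphically interpolated.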

Assay [2] has as its system Staphylococcus aureus. The assay can be described thus: Antimicrobial activity against constitutive beta-lactamase negative methicillin-resistant Staphylococcus aureus COL NRS100 by broth microdilution method at pH 5.5. The assay is classed as functional. For orientation: Broth dilution looks for growth in wells or tubes with falling amounts of substance.
Assay [3] concerns Staphylococcus aureus. The assay can be described thus: Antimicrobial activity against Panton-valentine leukocidin positive community acquired methicillin-resistant Staphylococcus aureus NRS192 obtained from patient with pneumonia and septic arthritis infected in human THP-1 cells assessed as increase in bacterial count from original inoculum at low compound concentration after 24 hrs at pH 5.5. The assay is classed as functional. In short, it runs like this:
as §1

For assay [4], the system named is Staphylococcus aureus. The assay can be described thus: Antimicrobial activity against animal acquired methicillin-resistant Staphylococcus aureus N7112046 infected in human THP-1 cells assessed as decrease in bacterial growth after 24 hrs at pH 5.5. The assay is classed as functional, organism-based. The settings on record: N7112046, THP-1, 24 h. An outline of the steps:
as §1

`Cc1onc(-c2ccccc2Cl)c1C(=O)N[C@@H]1C(=O)N2[C@@H]1SC(C)(C)[C@@H]2C(=O)O` [CLOXACILLIN]: the figures for the log10cfu in assay [1] and in assay [3] were 2.68 and 1.84, respectively. Moreover, the MIC (in general, the smallest concentration in the dilution series that meets the test's criterion for growth inhibition) in assay [2] turned out to be 0.25 µg/mL (≈ 0.574 µM). The EC50 in assay [4] was 6.99 ×MIC.
